Laboratory results from ChEMBL document CHEMBL4270592, “8-Aryl-6-chloro-3-nitro-2-(phenylsulfonylmethyl)imidazo[1,2-a]pyridines as potent antitrypanosomatid molecules bioactivated by type 1 nitroreductases” (Eur J Med Chem, 2018).
pIC50: −log10 of the molar value.

Tests used:
HepG2 = test: Cytotoxicity against human HepG2 cells assessed as reduction in cell viability after 72 hrs by MTT assay; type: cell-based; conditions: hepg2, 72 h
Summary of the method: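 HepG2 cells in RPMI with 10% FCS, L-glutamine and penicillin/streptomycin, 37 °C, 6% CO2. After 24 h, compounds in DMSO (final <0.5% v/v) added for 72 h, in duplicate. Precipitate checked, MTT (0.5 mg/mL) 2 h, formazan dissolved in DMSO, A570 with 630 nm reference. Viability as % of untreated control; CC50 from dose-response curve; doxorubicin positive control.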

THP-1 = test: (§1) Cytotoxicity against human THP1 cells assessed as reduction in cell viability after 72 hrs by MTT assay; type: cell-based; conditions: thp-1, 72 h
Summary of the method: (§2)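 THP1 cells in complete RPMI with PMA (final 50 ng/mL) at 10⁶ cells/mL, differentiated 48 h. Compounds in DMSO (final <0.5% v/v) then added for 72 h at 37 °C. MTT (0.5 mg/mL in FCS-free medium) 2 h, formazan dissolved in DMSO, A570 with 630 nm reference. Viability as % of untreated control; CC50 from dose-response curve; doxorubicin positive control.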

[1] = tested on: Trypanosoma brucei brucei; test: Antitrypanosomal activity against trypomastigote stage of Trypanosoma brucei brucei AnTat 1.9 assessed as decrease in parasite viability after 69 hrs by Alamar blue assay; type: functional, organism-based; conditions: AnTat 1.9, 69 h
Summary of the method: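 AnTat 1.9 in MEM with Earle's salts plus 0.5 mM mercaptoethanol, 1.5 mM L-cysteine, 0.05 mM bathocuproine sulfate and 20% heat-inactivated horse serum, 37 °C, 5% CO2. Seeded 2000 parasites/100 µL with compounds in DMSO, in duplicate, 69 h, then Alamar Blue for 5 h.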

[2] = Selectivity index, ratio of CC50 for human HepG2 cells to IC50 for trypomastigote stage of Trypanosoma brucei brucei AnTat 1.9; type: toxicity; conditions: read-out: Ratio CC50/IC50
Leishmania infantum = test: Antileishmanial activity against axenic amastigote stage of Leishmania infantum assessed as inhibition of parasite metabolic activity after 48 hrs by luciferase reporter gene based luminescence assay; type: functional, organism-based
Summary of the method: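 L. infantum promastigotes in log phase switched to RPMI 1640 pH 5.4 for 24 h at 24 °C, then 24 h at 37 °C to give axenic amastigotes. Seeded at 2.106 parasites/mL with compounds in DMSO (final <0.5% v/v), in duplicate, 48 h at 37 °C. Wells checked for precipitate, luciferase luminescence read, IC50 by non-linear regression as mean.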

[3] = Selectivity index, ratio of CC50 for human HepG2 cells to IC50 for axenic amastigote stage of Leishmania infantum; type: toxicity; conditions: read-out: Ratio CC50/IC50
Leishmania donovani [4] = test: Antileishmanial activity against promastigote stage of Leishmania donovani MHOM/IN/00/DEVI assessed as inhibition of parasite metabolic activity after 72 hrs by MTT assay; type: functional, organism-based
Summary of the method: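 MHOM/IN/00/DEVI log-phase promastigotes in Schneider's medium with 20% FCS, 2 mM L-glutamine and antibiotics. Seeded at 10⁶ parasites/mL with compounds in DMSO (final <0.5% v/v), in duplicate, 72 h at 27 °C. MTT added for 4 h, stopped with 50% isopropanol–10% SDS, A570 read. IC50 by nonlinear regression, mean of three independent experiments.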

[5] = as §1; type: cell-based, THP-1; conditions: THP1 cells; summary of the method: as §2
[6] = tested on: Trypanosoma brucei brucei; test: […] activity against wild type bloodstream form of Trypanosoma brucei brucei S427 after 72 hrs; type: functional, organism-based; conditions: S427, 72 h
Summary of the method: (§3)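 Bloodstream-form T. brucei single marker S427 (T7RPOL TETR NEO) cultured at 37 °C in HMI9-T with 2.5 µg/mL G418. NTR1-overexpressing line kept in 2.5 µg/mL phleomycin and induced with 1 µg/mL tetracycline 48 h before the assay. Triplicate cultures seeded at 1×10^5 cells/mL with inhibitor; cell densities counted after 72 h to give EC50.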

[7] = Substrate activity at recombinant type-1 nitroreductase in bloodstream form of Trypanosoma brucei brucei S427 assessed as inhibition of parasite growth after 72 hrs; summary of the method: as §3
[8] = Electrochemical behavior of the compound assessed as redox potential corrected toward normal hydrogen electrode by cyclic voltammetry; type: physicochemical
Leishmania donovani [9] = test: Antileishmanial activity against intramacrophage amastigote stage of Leishmania donovani infected in human THP1 cells after 120 hrs by Giemsa staining based microscopy; type: functional, organism-based; conditions: THP-1, 120 h
Summary of the method: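 THP-1 cells differentiated with PMA (final 50 ng/mL) for 48 h at 37 °C, 6% CO2. Infected 10:1 with L. donovani promastigotes acidified 24 h at 27 °C in Schneider 20% FCS pH 5.4. After 24 h, compounds added in duplicate (DMSO <0.5% v/v) for 120 h.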

[10] = Selectivity index, ratio of CC50 for human HepG2 cells to IC50 for promastigote stage of Leishmania donovani MHOM/IN/00/DEVI; type: toxicity; conditions: read-out: Ratio CC50/IC50
Leishmania donovani [11] = test: Antileishmanial activity against wild type promastigote stage of Leishmania donovani MHOM/SD/62/1S-CL2D LdBOB after 72 hrs by resazurin dye based assay; type: functional, organism-based
Summary of the method: (§4)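 Clonal L. donovani LdBOB promastigotes grown at 26 °C in modified M199. NTR1 and NTR2 overexpressers kept in nourseothricin 100 µg/mL. Triplicate 10 mL cultures seeded at 5×10^4 parasites/mL with drug for 72 h. Aliquots received 50 µM resazurin, read by fluorescence (ex 528/em 590 nm) after 4 h. Background-corrected 2-parameter fit gave EC50; at least two repeats, mean ± SD.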

[12] = Selectivity index, ratio of CC50 for human HepG2 cells to IC50 for intramacrophage amastigote stage of Leishmania donovani infected in human THP1 cells; type: toxicity, cell-based; conditions: read-out: Ratio CC50/IC50
[13] = Substrate activity at recombinant nitroreductase 2 in promastigote stage of Leishmania donovani MHOM/SD/62/1S-CL2D LdBOB assessed as inhibition of parasite growth after 72 hrs by resazurin dye based assay; summary of the method: as §4
[14] = Substrate activity at recombinant type-1 nitroreductase in promastigote stage of Leishmania donovani MHOM/SD/62/1S-CL2D LdBOB assessed as inhibition of parasite growth after 72 hrs by resazurin dye based assay; summary of the method: as §4
[15] = tested on: Trypanosoma brucei brucei; test: Selectivity ratio of IC50 for wild type bloodstream form of Trypanosoma brucei brucei S427 to substrate activity at recombinant type-1 nitroreductase in bloodstream form of Trypanosoma brucei brucei S427
Summary of the method: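 Bloodstream-form single-marker S427 grown at 37 °C in HMI9-T with 2.5 µg/mL G418. The NTR1-overexpressing line was also given 2.5 µg/mL phleomycin and induced with 1 µg/mL tetracycline 48 h before assay. Triplicate cultures seeded at 1×10^5 cells/mL with inhibitor; cell densities determined after 72 h to give EC50 for wild-type and NTR1 lines.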

Row | pIC50 [1] | pIC50 (Leishmania infantum) | Structure (SMILES) | CC50 (HepG2) | selectivity ratio [2] | selectivity ratio [3] | further results
1 |  |  | O=[N+]([O-])c1c(CS(=O)(=O)c2ccccc2)nc2c(-c3cccs3)cc(Cl)cn12 | > 3.9 µM |  |  | 
2 |  |  | O=[N+]([O-])c1c(CS(=O)(=O)c2ccccc2)nc2c(-c3ccccc3F)cc(Cl)cn12 | > 3.9 µM |  |  | 
3 |  |  | O=[N+]([O-])c1c(CS(=O)(=O)c2ccccc2)nc2c(-c3ccc(Cl)cc3)cc(Cl)cn12 | > 3.9 µM |  |  | 
4 |  |  | CCCCCCCCCCCCCCCCOP(=O)([O-])OCC[N+](C)(C)C [MILTEFOSINE] |  |  |  | CC50 (THP-1): > 40 µM
5 | 7.10 | 5.42 | O=Cc1ccc(-c2cc(Cl)cn3c([N+](=O)[O-])c(CS(=O)(=O)c4ccccc4)nc23)cc1 | > 31.2 µM | > 390 | > 8.2 | 
6 |  |  | O=[N+]([O-])c1c(CS(=O)(=O)c2ccccc2)nc2c(-c3ccco3)cc(Cl)cn12 | > 3.9 µM |  |  | 
7 |  |  | C[C@@H]1[C@H](O)[C@@H](C)/C=C/C=C/C=C/C=C/C=C/C=C/C=C/[C@H](O[C@@H]2O[C@H](C)[C@@H](O)[C@H](N)[C@@H]2O)C[C@@H]2O[C@](O)(C[C@@H](O)C[C@@H](O)[C@H](O)CC[C@@H](O)C[C@@H](O)CC(=O)O[C@H]1C)C[C@H](O)[C@H]2C(=O)O [AMPHOTERICIN B] |  |  |  | pIC50 (Leishmania donovani [4]): 7.15; CC50 at 72 h [5]: > 62.5 µM
8 |  |  | N#Cc1ccc(-c2cc(Cl)cn3c([N+](=O)[O-])c(CS(=O)(=O)c4ccccc4)nc23)cc1 | > 3.9 µM |  |  | 
9 | 4.88 |  | NCCC[C@](N)(C(=O)O)C(F)F [EFLORNITHINE, (S)-] | > 100 µM | > 7.5 |  | 
10 |  |  | CC1CS(=O)(=O)CCN1/N=C/c1ccc([N+](=O)[O-])o1 (stereo not given) [NIFURTIMOX] |  |  |  | pIC50 [6]: 5.73; pIC50 [7]: 6.22
11 | 6.64 | 5.70 | O=[N+]([O-])c1c(CS(=O)(=O)c2ccccc2)nc2c(-c3cccnc3)cc(Cl)cn12 | > 31.3 µM | > 136 | > 15.7 | 
12 | 6.51 | 5.89 | O=[N+]([O-])c1c(CS(=O)(=O)c2ccccc2)nc2c(-c3ccc(F)cc3)cc(Cl)cn12 | > 15.6 µM | > 50.3 | > 12 | 
13 | 6.21 | 5.80 | O=[N+]([O-])c1c(CS(=O)(=O)c2ccccc2)nc2c(-c3ccccc3)cc(Cl)cn12 | > 15.6 µM | > 25.6 | > 10 | Activity [8]: -0.69 V
14 | 7.15 | 5.80 | O=[N+]([O-])c1c(CS(=O)(=O)c2ccccc2)nc2c(-c3ccccc3C(F)(F)F)cc(Cl)cn12 | 22.7 µM | 324 | 14.2 | 
15 |  |  | O=[N+]([O-])c1c(CS(=O)(=O)c2ccccc2)nc2c(-c3ccc(F)cc3F)cc(Cl)cn12 | > 7.8 µM |  |  | 
16 |  |  | COc1cccc2c1C(=O)c1c(O)c3c(c(O)c1C2=O)C[C@@](O)(C(=O)CO)C[C@@H]3O[C@H]1C[C@H](N)[C@H](O)[C@H](C)O1 [DOXORUBICIN] |  |  |  | CC50 (THP-1): 1.4 µM
17 | 6.70 | 5.77 | O=[N+]([O-])c1c(CS(=O)(=O)c2ccccc2)nc2c(-c3cccc(F)c3)cc(Cl)cn12 | > 12.5 µM | > 62.5 | > 7.4 | 
18 |  |  | COc1ccc(-c2cc(Cl)cn3c([N+](=O)[O-])c(CS(=O)(=O)c4ccccc4)nc23)cc1 | > 3.9 µM |  |  | 
19 |  |  | O=[N+]([O-])c1c(CS(=O)(=O)c2ccccc2)nc2c(-c3ccc(C(F)(F)F)cc3)cc(Cl)cn12 | > 3.9 µM |  |  | 
20 | 7.05 | 5.82 | O=[N+]([O-])c1c(CS(=O)(=O)c2ccccc2)nc2c(-c3ccc(CO)cc3)cc(Cl)cn12 | 13.1 µM | 146 | 8.7 | 
21 | 6.22 |  | CSc1ccc(OCc2ncc([N+](=O)[O-])n2C)cc1 [FEXINIDAZOLE] | > 200 µM | > 333 | > 58.8 | pIC50 (Leishmania donovani [9]): < 4.30; selectivity ratio [10]: > 167; selectivity ratio [12]: > 50; Activity [8]: -0.83 V; pIC50 (Leishmania donovani [4]): 5.92; CC50 at 72 h [5]: 3.6 µM
22 |  |  | Cc1ccc(C(=O)Nc2ccc(S(=O)(=O)O)c3cc(S(=O)(=O)O)cc(S(=O)(=O)O)c23)cc1NC(=O)c1cccc(NC(=O)Nc2cccc(C(=O)Nc3cc(C(=O)Nc4ccc(S(=O)(=O)O)c5cc(S(=O)(=O)O)cc(S(=O)(=O)O)c45)ccc3C)c2)c1 [SURAMIN] | > 100 µM |  |  | 
23 | 6.39 | 5.52 | O=[N+]([O-])c1c(CS(=O)(=O)c2ccccc2)nc2c(-c3ccc(O)cc3)cc(Cl)cn12 | > 12.5 µM | > 30.5 | > 4.2 | 
24 |  |  | O=[N+]([O-])c1c(CS(=O)(=O)c2ccccc2)nc2c(Br)cc(Cl)cn12 |  |  |  | Activity [8]: -0.65 V
25 | 6.37 | 5.60 | CCN(CC)c1ccc(-c2cc(Cl)cn3c([N+](=O)[O-])c(CS(=O)(=O)c4ccccc4)nc23)cc1 | > 15.6 µM | > 36.3 | > 6.2 | 

Row | Structure (SMILES) | pIC50 [1] | pIC50 (Leishmania infantum) | CC50 (HepG2) | selectivity ratio [2] | selectivity ratio [3] | further results
26 | O=[N+]([O-])c1c(CS(=O)(=O)c2ccccc2)nc2c(Br)cc(Br)cn12 | 5.54 | 5.36 | > 31 µM | > 10.7 | > 7.1 | pIC50 (Leishmania donovani [9]): 5.26; selectivity ratio [10]: > 17.2; pIC50 (Leishmania donovani [11]): 5.72; selectivity ratio [12]: > 5.6; Activity [8]: -0.59 V; pIC50 [13]: 5.52; pIC50 [14]: 7.15; CC50 (THP-1): > 25 µM
27 | O=[N+]([O-])c1c(CS(=O)(=O)c2ccccc2)nc2c(-c3cccc(C(F)(F)F)c3)cc(Cl)cn12 | 7.40 | 5.96 | > 12.5 µM | > 312 | > 11.4 | Ratio IC50 [15]: 2; pIC50 [6]: 7.05; Activity [8]: -0.67 V
28 | O=[N+]([O-])c1c(CS(=O)(=O)c2ccccc2)nc2c(-c3ccccc3CO)cc(Cl)cn12 | 6.80 | < 5.00 | 88 µM | 550 | < 8.8 | Ratio IC50 [15]: 2; pIC50 [6]: 6.41; Activity [8]: -0.7 V; pIC50 [7]: 6.72
